From ChEMBL document CHEMBL4304822, “Mitochondrial-targeted Hsp90 C-terminal inhibitors manifest anti-proliferative activity” (Bioorg Med Chem Lett, 2019) come the findings set out here.

Molecules are shown by their SMILES. Active and inactive are the calls of the source. The calls are words filed in the database; no cut-off is given here.

For data set [1], the system named is MCF7. The data set can be described thus: Ratio of IC50 for N-(4'-(3-(dimethylamino)propoxy)biphenyl-4-yl)-3',6-dimethoxybiphenyl-3-carboxamide to IC50 for test compound for antiproliferative activity against human MCF7 cells. The class given is functional.
For data set [2], the system named is MCF7. The experiment in a line: Antiproliferative activity against human MCF7 cells by MTT assay. The class given is functional, cell-based.
The test system of data set [3] is SK-BR-3. The data set can be described thus: Antiproliferative activity against human SKBR3 cells by MTT assay. The class given is functional, cell-based. (In general: Tetrazolium assays rely on reduction of a dye to a coloured formazan, in cell work by metabolically active cells.)
A further data set has as its system PC-3. The data set can be described thus: Antiproliferative activity against human PC3 cells by MTT assay. The class given is functional, cell-based.
A further data set has as its system HCT-116. The experiment in a line: Antiproliferative activity against human HCT116 cells by MTT assay. The class given is functional, cell-based.
Data set [4] in a line: Drug uptake in cytoplasm in human PC3 cells assessed as lowered drug accumulation incubated for 24 hrs by LC/MS analysis. The class given is ADME, subcellular. The settings on record: pc-3, 24 h. The essentials: (§1)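 PC3 cells treated for 24 h, then separated into subcellular fractions; the compound in each isolated fraction was quantified by LC-MS.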
The test system of data set [5] is SK-BR-3. The experiment in a line: Ratio of IC50 for N-(4'-(3-(dimethylamino)propoxy)biphenyl-4-yl)-3',6-dimethoxybiphenyl-3-carboxamide to IC50 for test compound for antiproliferative activity against human SKBR3 cells. The class given is functional.
Data set [6] is described as follows: Drug uptake in mitochondria in human PC3 cells incubated for 24 hrs by LC/MS analysis. The class given is ADME. Conditions: pc-3, 24 h. Summed up:
as §1

The target of data set [7] is T1, Heat shock protein HSP90 (Homo sapiens, UniProt P07900+P08238). The experiment in a line: Inhibition of HSP90 […] in human SKBR3 cells assessed as induction of heat shock response by measuring increase in HSP70 protein level at 0.5 to 5 times antiproliferative IC50 incubated for 24 hrs by Western blot analysis. The class given is cell-based. (A western blot detects proteins with antibodies after separation by electrophoresis.)

The target in data set [8] is T1, Heat shock protein HSP90. The data set can be described thus: Inhibition of HSP90 at C-terminus in human SKBR3 cells assessed as induction of Raf1 protein degradation at 0.5 to 5 times antiproliferative IC50 incubated for 24 hrs by Western blot analysis. The class given is cell-based.
The target in data set [9] is T1, Heat shock protein HSP90. The data set can be described thus: Inhibition of HSP90 at C-terminus in human SKBR3 cells assessed as induction of CDK4 protein degradation at 0.5 to 5 times antiproliferative IC50 incubated for 24 hrs by Western blot analysis. The class given is cell-based.
Data set [10] has as its target T1, Heat shock protein HSP90. The data set can be described thus: Inhibition of HSP90 at C-terminus in human SKBR3 cells assessed as Her2 protein degradation at 0.5 to 5 times antiproliferative IC50 incubated for 24 hrs by Western blot analysis. The class given is cell-based.
Data set [11] deals with T1, Heat shock protein HSP90. The experiment in a line: Inhibition of HSP90 at C-terminus in human SKBR3 cells assessed as AKT protein degradation at 0.5 to 5 times antiproliferative IC50 incubated for 24 hrs by Western blot analysis. The class given is cell-based.
For data set [12], the system named is MCF7. The experiment in a line: Ratio of IC50 for N-(7-(3-(dimethylamino)propoxy)-8-methyl-2-oxo-2H-chromen-3-yl)-3',6-dimethoxybiphenyl-3-carboxamide to IC50 for test compound for antiproliferative activity against human MCF7 cells. The class given is functional.
Data set [13] relates to MCF7. The data set can be described thus: Ratio of IC50 for N-((1r,4r)-4-(4-(3-(dimethylamino)propoxy)phenyl)cyclohexyl)-3',6-dimethoxybiphenyl-3-carboxamide to IC50 for test compound for antiproliferative activity against human MCF7 cells. The class given is functional.

`COc1cccc(-c2cc(C(=O)Nc3ccc(-c4ccc(OCCC[P+](c5ccccc5)(c5ccccc5)c5ccccc5)cc4)cc3)ccc2OC)c1.[Br-]`: the figures for the “Ratio IC50” value in the data set with MCF7 [1] and in the data set on SK-BR-3 [5] were 2 and 10, respectively. Besides, the IC50 in the data set with MCF7 [2] came to 930 nM; in the data set with SK-BR-3 [3] it was 210 nM; in the data set on PC-3, 2940 nM; with HCT-116, 450 nM. In addition, the Drug uptake entry in data set [4] and in data set [6] was “Active” each time. Moreover, on Heat shock protein HSP90 [7], the Activity entry was “Non-Toxic”. Moreover, the inhibition entry on Heat shock protein HSP90 [8] and on Heat shock protein HSP90 [9] was “Active” in each case. Also, the inhibition result at Heat shock protein HSP90 [10] and on Heat shock protein HSP90 [11] was “inactive” throughout.

As to `COc1cccc(-c2cc(C(=O)Nc3ccc(-c4ccc(OCCCN(C)C)cc4)cc3)ccc2OC)c1`, the IC50 was 2140 nM with MCF7 [2], 2030 nM with SK-BR-3 [3], 3530 nM in the data set with PC-3 and 1490 nM with HCT-116. Besides, the Drug uptake result in data set [6] was “Active”.

On to `COc1cccc(-c2cc(C(=O)Nc3cc4ccc(OCCC[P+](c5ccccc5)(c5ccccc5)c5ccccc5)c(C)c4oc3=O)ccc2OC)c1.[Br-]`, for which the IC50 with MCF7 [2] was determined as 800 nM; with SK-BR-3 [3], 310 nM; in the data set on PC-3 it was 1940 nM; in the data set with HCT-116, 640 nM. Moreover, in the data set on MCF7 [12], the “Ratio IC50” value was 2. For the same compound, the Drug uptake result in data set [4] and in data set [6] was “Active” each time. At Heat shock protein HSP90 [7], the Activity result is recorded as “Non-Toxic”. The inhibition entry at Heat shock protein HSP90 [8] and at Heat shock protein HSP90 [9] was “Active” throughout. Besides, the inhibition result at Heat shock protein HSP90 [10] and at Heat shock protein HSP90 [11] was “inactive” in each case.

Consider `COc1cccc(-c2cc(C(=O)N[C@H]3CC[C@H](c4ccc(OCCC[P+](c5ccccc5)(c5ccccc5)c5ccccc5)cc4)CC3)ccc2OC)c1.[Br-]`, for which the “Ratio IC50” value with MCF7 [13] was determined as 2. Further, the IC50 with MCF7 [2] was determined as 170 nM; in the data set on SK-BR-3 [3], 230 nM; in the data set with PC-3 it was 1560 nM; with HCT-116 it was 380 nM. The Drug uptake entry in [4] and in data set [6] was “Active” in each case. Also, the Activity result on Heat shock protein HSP90 [7] is on record as “Non-Toxic”. Further, the inhibition result on Heat shock protein HSP90 [8] was “Active”. Moreover, the inhibition entry on Heat shock protein HSP90 [10] and at Heat shock protein HSP90 [11] was “inactive” in each case.

In the case of `COc1cccc(-c2cc(C(=O)Nc3cc4ccc(OCCCN(C)C)c(C)c4oc3=O)ccc2OC)c1`, the IC50 is 1800 nM in the data set on MCF7 [2], 850 nM in the data set with SK-BR-3 [3], 1010 nM in the data set with PC-3 and 830 nM in the data set with HCT-116. Further, the Drug uptake result in data set [6] is “Active”.

Consider `COc1cccc(-c2cc(C(=O)N[C@H]3CC[C@H](c4ccc(OCCCN(C)C)cc4)CC3)ccc2OC)c1`, for which the IC50 worked out at 340 nM in the data set with MCF7 [2] and 250 nM in the data set with SK-BR-3 [3]. In data set [6], the Drug uptake result was “Active”.

Broadly, the IC50 is the concentration at which inhibition is half-maximal. A higher IC50 goes with weaker potency.
